Measured values: publication PMC8637866 (RSC Chemical Biology, 2021)
pEC50: −log10 of the molar value. No end group written: not given here.

Legend:
[1] = molecular target: T1, PTHR1-6E (Homo sapiens, UniProt Q03431, A83I/D81R/G76A/K80A/K82Q/P78E/R79L/S71Q/S73D/S75E/T74Q); assay: cAMP response; type: cell-based
T1 sequence (Q03431 23-593 S71Q/S73D/T74Q/S75E/G76A/P78E/R79L/K80A/D81R/K82Q/A83I limits assumed): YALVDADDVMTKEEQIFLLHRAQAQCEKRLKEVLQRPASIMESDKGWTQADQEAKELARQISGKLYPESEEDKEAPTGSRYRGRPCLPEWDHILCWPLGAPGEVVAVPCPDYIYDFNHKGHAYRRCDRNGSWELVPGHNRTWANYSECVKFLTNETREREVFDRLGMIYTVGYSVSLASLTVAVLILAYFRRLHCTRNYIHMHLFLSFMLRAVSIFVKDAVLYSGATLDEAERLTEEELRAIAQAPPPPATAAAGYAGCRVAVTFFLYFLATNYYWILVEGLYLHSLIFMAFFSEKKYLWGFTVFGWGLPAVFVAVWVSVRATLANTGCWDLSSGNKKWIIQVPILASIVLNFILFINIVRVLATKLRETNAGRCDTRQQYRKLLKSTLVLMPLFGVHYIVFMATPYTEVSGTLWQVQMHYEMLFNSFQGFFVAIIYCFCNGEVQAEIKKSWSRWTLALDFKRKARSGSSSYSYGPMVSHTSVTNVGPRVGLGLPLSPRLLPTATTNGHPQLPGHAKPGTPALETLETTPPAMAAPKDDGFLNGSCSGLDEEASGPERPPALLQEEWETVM
Procedure, shortened: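 HEK293 cells stably expressing PTHR1 carrying the 6E tag plus a cAMP-responsive luciferase (Glosensor) were treated with graded concentrations of VHH–PTH1–11 conjugates. cAMP was read as luminescence. EC50 came from a sigmoidal dose–response fit with variable slope, using replicate wells per experiment and three independent experiments.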

[2] = system: neg-HEK cells; assay: Flow cytometry binding of VHH–biotin–PTH conjugates to neg-HEK cells; details: for pEC50: read-out: Binding EC50, Neg-HEK, 1 h on ice, streptavidin–PE, flow cytometry (MFI), mean of three independent experiments
Procedure, shortened: (§1)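 Adherent cells were detached with trypsin, washed, resuspended in PBS, and stained for 1 h on ice with graded concentrations of biotin-labelled VHH–PTH1–11 conjugates. Cells were washed, stained with streptavidin–PE, and analysed by flow cytometry. Line 1 used PTHR1-6E-HEK cells (HEK293 expressing PTHR1 with the 6E tag in the extracellular domain); line 2 used parental HEK293 cells. Median fluorescence intensity was fitted to sigmoidal curves, with maximal staining expressed relative to the MHC-I conjugate; three independent experiments.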

[3] = system: PTHR1-6E-HEK cells; assay: Flow cytometry binding of VHH–biotin–PTH conjugates to PTHR1-6E-HEK cells; set-up: species or system human
Procedure, shortened: as §1

[4] = system: human PTHR1; assay: cAMP stimulation by PTH1–34 CLAMPs on receptor cells; type: cell-based; details: HEK293 cells (receptor cells) that express human PTHR1; Fig. 5 (legend: PTHR1-6E-HEK)

Compound | cAMP stimulation compared with PTH1–34 (in words) [4] | pEC50 [2] | also measured
CC[C@H](C)[C@H](NC(=O)[C@H](CCC(=O)O)NC(=O)[C@H](CO)NC(=O)[C@@H](NC(=O)[C@@H](N)CO)C(C)C)C(=O)N[C@@H](CCC(N)=O)C(=O)N[C@@H](CC(C)C)C(=O)N[C@@H](CCSC)C(=O)N[C@@H](Cc1c[nH]cn1)C(=O)N[C@@H](CC(N)=O)C(=O)N[C@@H](CC(C)C)C(=O)NCC(=O)N[C@@H](CCCCN)C(=O)N[C@@H](Cc1c[nH]cn1)C(=O)N[C@@H](CC(C)C)C(=O)N[C@@H](CC(N)=O)C(=O)N[C@@H](CO)C(=O)N[C@@H](CCSC)C(=O)N[C@@H](CCC(=O)O)C(=O)N[C@@H](CCCNC(=N)N)C(=O)N[C@H](C(=O)N[C@@H](CCC(=O)O)C(=O)N[C@@H](Cc1c[nH]c2ccccc12)C(=O)N[C@@H](CC(C)C)C(=O)N[C@@H](CCCNC(=N)N)C(=O)N[C@@H](CCCCN)C(=O)N[C@@H](CCCCN)C(=O)N[C@@H](CC(C)C)C(=O)N[C@@H](CCC(N)=O)C(=O)N[C@@H](CC(=O)O)C(=O)N[C@H](C(=O)N[C@@H](Cc1c[nH]cn1)C(=O)N[C@@H](CC(N)=O)C(=O)N[C@@H](Cc1ccccc1)C(=O)N[C@@H](CS)C(N)=O)C(C)C)C(C)C [PTH1–34, reference compound] | – | – | pEC50 [1]: 9.74
VHH6E–PTH1–11: conjugate of VHH6E (binds UBC6E epitope tag), biotin and PTH1–11 (SVSEIQLMHNL; also: conjugated to VHH6E nanobody and biotin; UniProt P01270 32-42, looked up, fragment) | – | – | maximal staining (in words) ([2]; HEK-neg cells): a The maximal staining for VHH6E–PTH1–11 on HEK-neg cells was very weak, so binding EC50 values were not determined (ND).; staining signal compared with VHHMHC-I (in words) [3]: stronger signal than staining with VHHMHC-I
VHHGFP–PTH1–34: CLAMP of PTH1–34 conjugated to VHH that targets GFP (SVSEIQLMHNLGKHLNSMERVEWLRKKLQDVHNF; also: conjugated to anti-GFP VHH (with biotin); UniProt P01270 32-65, looked up, fragment) | performed similarly to PTH1–34 itself | – | –
VHHMHC-II–PTH1–34: CLAMP of PTH1–34 conjugated to VHH that targets murine MHC-II (SVSEIQLMHNLGKHLNSMERVEWLRKKLQDVHNF; Parathyroid hormone conjugated to anti-MHC-II VHH; UniProt P01270 32-65, looked up, fragment) | performed similarly to PTH1–34 itself | – | –
VHHMHC-I–PTH1–11: conjugate of VHHMHC-I (targets human β2-microglobulin, previously Nb30), biotin and PTH1–11 (SVSEIQLMHNL; also: conjugated to anti-β2-microglobulin VHH and biotin; UniProt P01270 32-42, looked up, fragment) | – | 8.37 | stimulation of cAMP responses (in words) ([1]; PTHR1-6E-HEK cells, Fig. 2e and Table 1): essentially inactive in stimulating cAMP responses
VHHa5b1–PTH1–11: conjugate of VHHα5β1 (targets integrin α5β1), biotin and PTH1–11 (SVSEIQLMHNL; also: conjugated to anti-integrin α5β1 VHH and biotin; UniProt P01270 32-42, looked up, fragment) | – | 8.52 | –
